Our source for the folding enthalpy and Tm values is the array DNA melting data of Ke et al. (doi:10.1101/2024.01.08.574731).

A short description of data set [1]: folding enthalpy; higher = less favourable; fluorescence melt of hairpins on a sequencing array, two-state fit. The note with it: sodium 0.088 M. An outline of the steps: (§1)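 To match UV melts, fitted temperatures were raised by 9.35 °C. These fits were bootstrapped two-state models that gave melting temperature and folding enthalpy, combined by inverse variance over four replicates. The input was normalised Cy3 fluorescence of library hairpins with annealed Cy3 and quencher oligos on a sequenced MiSeq flow cell, imaged in 50 mM Na-HEPES pH 8.0, 25 mM NaCl in 2.5 °C steps up to 60 °C.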

Data set [2] is described as follows: melting temperature; fluorescence melt of hairpins on a sequencing array, two-state fit, raised by 9.35 °C to match UV melts. The note with it: sodium 0.088 M. An outline of the steps: as §1

Turning to GCGTGACGAAAGTCCCGC (((.(((....))).))), the folding enthalpy in data set [1] was -21.9 kcal/mol. In addition, the Tm in data set [2] turned out to be 59.8 °C.
Turning to GCGTGACGAAAGTCCGC (((.(((....)))))), the folding enthalpy in data set [1] was -32.2 kcal/mol. The Tm in data set [2] came to 65 °C.
The like results for GCGTGAGAACGC ((((....)))) were, in that order, -18.9 kcal/mol and 64.2 °C.
The corresponding values for GCGTGAGCACGC ((((....)))) are -12.7 kcal/mol and 62.6 °C.
For the sequence GCGTGATAACGC ((((....)))), the folding enthalpy in data set [1] was -26.9 kcal/mol. In addition, the Tm in data set [2] was 69.3 °C.
The corresponding values for GCGTGATCACGC ((((....)))) are -35.6 kcal/mol and 59.1 °C.
As for GCGTGATTACGC ((((....)))), in data set [1], the folding enthalpy is -22.2 kcal/mol. In data set [2], the Tm came to 52.5 °C.
For GCGTGCCACGC ((((...)))), the folding enthalpy in data set [1] was -21.3 kcal/mol. Moreover, the Tm in data set [2] was found to be 57.9 °C.
GCGTGCCCGAAAGGGCGC (((..(((....)))))): in data set [1], the folding enthalpy was -7.85 kcal/mol. In data set [2], the Tm is 55.5 °C.
The like results for GCGTGCCGAAAGGCCCGC (((.(((....))).))) were, in that order, -21.6 kcal/mol and 68.9 °C.
Consider GCGTGCCGACGC ((((....)))), for which, in data set [1], the folding enthalpy is -19.3 kcal/mol. Further, the Tm in data set [2] was 60.1 °C.
For the sequence GCGTGCGAAAGCAAACGC ((((((....)))..))), in data set [1], the folding enthalpy is -29.6 kcal/mol. Besides, the Tm in data set [2] was 60.2 °C.
The like results for GCGTGCGAAAGCATCGC ((((((....))).))) were, in that order, -30.9 kcal/mol and 67.2 °C.
As for GCGTGGAGACGC ((((....)))), the folding enthalpy in data set [1] was -18.2 kcal/mol. In data set [2], the Tm stood at 55.6 °C.
The corresponding values for GCGTGGCGAAAGCAGCGC (((..((....))..))) are -33.8 kcal/mol and 67.9 °C.
For GCGTGGCGAAAGCCCAGC ((..(((....)))..)), in data set [1], the folding enthalpy was -18.3 kcal/mol. The Tm in data set [2] came to 56.2 °C.
In the case of GCGTGGCGAAAGCCGAGC ((..(((....)))..)), the folding enthalpy in data set [1] was -25.8 kcal/mol. The Tm in data set [2] was found to be 66.4 °C.
As for GCGTGGCGAAAGCCGTGC ((..(((....)))..)), the folding enthalpy in data set [1] is -19.2 kcal/mol. Besides, the Tm in data set [2] is 57.4 °C.
GCGTGGCGAAAGCGATGC ((.(.((....)).).)): in data set [1], the folding enthalpy is -25.3 kcal/mol. Also, the Tm in data set [2] is 55.7 °C.
The like results for GCGTGGGCGAAAGCCCGC (((..(((....)))))) were, in that order, -9.77 kcal/mol and 57.7 °C.
GCGTGGGGAAACCCACAC (.(((((....))))).): in data set [1], the folding enthalpy was -11.6 kcal/mol. Besides, in data set [2], the Tm was found to be 46.9 °C.
The corresponding values for GCGTGGGGAAACCCGTGC ((..(((....)))..)) are -26.1 kcal/mol and 46.2 °C.
Turning to GCGTGGGGAAACCTACGC ((((.((....)).)))), in data set [1], the folding enthalpy is -41.3 kcal/mol. In addition, the Tm in data set [2] amounted to 58.7 °C.
Turning to GCGTGGGGAAACTCACGC (((((.(....).))))), the folding enthalpy in data set [1] is -42.9 kcal/mol. In addition, the Tm in data set [2] was 61.4 °C.
In the case of GCGTGGGTACGC ((((....)))), the folding enthalpy in data set [1] was -23.9 kcal/mol. Besides, in data set [2], the Tm turned out to be 53.9 °C.
GCGTGTACACGC ((((....)))): the folding enthalpy in data set [1] is -28.5 kcal/mol. Further, the Tm in data set [2] turned out to be 67.6 °C.
Take GCGTGTCACGC ((((...)))): the folding enthalpy in data set [1] was -31.1 kcal/mol. The Tm in data set [2] amounted to 57.7 °C.
The like results for GCGTGTGACGC ((((...)))) were, in that order, -23.8 kcal/mol and 53.4 °C.
The like results for GCGTGTGGAAACATGCGC (((..((....))..))) were, in that order, -35.2 kcal/mol and 60.9 °C.
Take GCGTGTGTACGC ((((....)))): in data set [1], the folding enthalpy was -25.7 kcal/mol. Moreover, the Tm in data set [2] worked out at 53.3 °C.
Take GCGTGTTCGAAAGAACGC (((..(((....)))))): in data set [1], the folding enthalpy is -14.7 kcal/mol. In addition, the Tm in data set [2] is 50.5 °C.
The like results for GCGTTACGAAAGTACCGC (((.(((....))).))) were, in that order, -31.3 kcal/mol and 53.7 °C.
The like results for GCGTTACGAAAGTACGC (((.(((....)))))) were, in that order, -32.2 kcal/mol and 61.1 °C.
In the case of GCGTTACGAAAGTAGCGC (((.(((....))).))), the folding enthalpy in data set [1] was -39.7 kcal/mol. In addition, the Tm in data set [2] is 64.4 °C.
As to GCGTTACGAAAGTATCGC (((.(((....))).))), the folding enthalpy in data set [1] was -47.6 kcal/mol. Also, the Tm in data set [2] was determined as 55.2 °C.
In the case of GCGTTATACGC ((((...)))), in data set [1], the folding enthalpy was -20.4 kcal/mol. Besides, in data set [2], the Tm turned out to be 61.3 °C.
For GCGTTATCACGC ((((....)))), the folding enthalpy in data set [1] is -22.5 kcal/mol. In addition, the Tm in data set [2] was found to be 50.6 °C.
GCGTTATGACGC ((((....)))): in data set [1], the folding enthalpy was -25 kcal/mol. The Tm in data set [2] was 56.2 °C.
Regarding GCGTTCAACGC ((((...)))), the folding enthalpy in data set [1] is -23.1 kcal/mol. Further, the Tm in data set [2] is 56.8 °C.
GCGTTCATACGC ((((....)))): the folding enthalpy in data set [1] is -21.7 kcal/mol. Moreover, the Tm in data set [2] turned out to be 54.7 °C.
The corresponding values for GCGTTCCTACGC ((((....)))) are -25.2 kcal/mol and 57.9 °C.
The like results for GCGTTCGAAAGAAACGC ((((((....))).))) were, in that order, -35.3 kcal/mol and 56.1 °C.
Regarding GCGTTCGAAAGAAATCGC ((((((....)))..))), the folding enthalpy in data set [1] was -25 kcal/mol. The Tm in data set [2] came to 35.2 °C.
The corresponding values for GCGTTCGAAAGAACACGC ((((((....)))..))) are -22.1 kcal/mol and 50.5 °C.
In the case of GCGTTCGAAAGAATCCGC ((((((....)))..))), the folding enthalpy in data set [1] was -22 kcal/mol. In addition, the Tm in data set [2] was 35.3 °C.
The like results for GCGTTCGAAAGAATCGC ((((((....))).))) were, in that order, -33.5 kcal/mol and 50.2 °C.
Take GCGTTCGGAAACGAATGC ((.((((....)))).)): in data set [1], the folding enthalpy was -42.1 kcal/mol. Moreover, the Tm in data set [2] is 58.7 °C.
The like results for GCGTTCGGAAACGAGCGC (((.(((....))).))) were, in that order, -33.6 kcal/mol and 66 °C.
In the case of GCGTTCTGACGC ((((....)))), in data set [1], the folding enthalpy was -25.1 kcal/mol. In addition, in data set [2], the Tm stood at 55.3 °C.
As to GCGTTGCCACGC ((((....)))), in data set [1], the folding enthalpy was -14.3 kcal/mol. Moreover, in data set [2], the Tm worked out at 53.8 °C.
The like results for GCGTTGCGAAAGCAAAGC ((.((((....)))).)) were, in that order, -30.4 kcal/mol and 66 °C.
Regarding GCGTTGCGAAAGCATTGC ((..(((....)))..)), the folding enthalpy in data set [1] is -17.7 kcal/mol. In addition, in data set [2], the Tm worked out at 43.5 °C.
For the sequence GCGTTGCGAAAGCCATGC ((.(.((....)).).)), the folding enthalpy in data set [1] is -25.4 kcal/mol. Also, the Tm in data set [2] worked out at 40.2 °C.
As for GCGTTGCGAAAGCGATGC ((.(.((....)).).)), the folding enthalpy in data set [1] was -21.9 kcal/mol. Further, in data set [2], the Tm was 57.6 °C.
As for GCGTTGCGAAAGCGTCGC (((..((....))..))), the folding enthalpy in data set [1] is -20.8 kcal/mol. In data set [2], the Tm was 63.6 °C.
Regarding GCGTTGCGAAAGCTCCGC (((..((....))..))), the folding enthalpy in data set [1] was -17.9 kcal/mol. The Tm in data set [2] came out at 54.6 °C.
Turning to GCGTTGGAACGC ((((....)))), the folding enthalpy in data set [1] was -16.5 kcal/mol. Moreover, in data set [2], the Tm was found to be 52.4 °C.
With GCGTTGGACGC ((((...)))), in data set [1], the folding enthalpy was -19.5 kcal/mol. In data set [2], the Tm amounted to 52.7 °C.
The like results for GCGTTGGGAAACCAGCGC (((.(((....))).))) were, in that order, -45.2 kcal/mol and 58.3 °C.
The corresponding values for GCGTTGGGAAACCGACGC ((((.((....)).)))) are -40.3 kcal/mol and 64 °C.
With GCGTTGTTACGC ((((....)))), the folding enthalpy in data set [1] was -23.2 kcal/mol. For the same sequence, the Tm in data set [2] stood at 54.3 °C.
Regarding GCGTTTAACGC ((((...)))), the folding enthalpy in data set [1] is -21.4 kcal/mol. The Tm in data set [2] stood at 56.6 °C.
For the sequence GCGTTTACGAAAGTACGC (((..(((....)))))), the folding enthalpy in data set [1] was -24.4 kcal/mol. Also, the Tm in data set [2] was found to be 47.9 °C.
The like results for GCGTTTGGAAACAAATGC ((.((((....)))).)) were, in that order, -47.9 kcal/mol and 51.7 °C.
The like results for GCGTTTGGAAACAGACGC ((((.((....)).)))) were, in that order, -39.4 kcal/mol and 52.7 °C.
GCTAAAGGAAACTTTGGC ((.((((....)))).)): the folding enthalpy in data set [1] was -30.4 kcal/mol. Further, the Tm in data set [2] was found to be 41.1 °C.
The corresponding values for GCTAACACGAAAGTGAGC (((..(((....)))))) are -20.2 kcal/mol and 39.4 °C.
With GCTAACGAAAGTTAAGC ((((((....))).))), in data set [1], the folding enthalpy is -27.1 kcal/mol. For the same sequence, the Tm in data set [2] was 46.2 °C.
The like results for GCTAACGAAAGTTACAGC ((((((....)))..))) were, in that order, -18.3 kcal/mol and 35.1 °C.
The corresponding values for GCTAACGAAAGTTCGAGC ((((((....)))..))) are -14.9 kcal/mol and 32.5 °C.
In the case of GCTAACGAAAGTTGGAGC ((((((....)))..))), the folding enthalpy in data set [1] is -19.9 kcal/mol. Besides, the Tm in data set [2] was found to be 33.1 °C.
As for GCTAACGGAAACGTTAGC (((((((....))))))), the folding enthalpy in data set [1] was -47.9 kcal/mol. The Tm in data set [2] came out at 66.2 °C.
On to GCTAAGCCGAAAGGCAGC (((..(((....)))))), for which the folding enthalpy in data set [1] was -18.6 kcal/mol. The Tm in data set [2] worked out at 50 °C.
The corresponding values for GCTAAGCGAAAGCCAAGC (((..((....))..))) are -20.3 kcal/mol and 38 °C.
The corresponding values for GCTAAGCGAAAGCGCAGC (((..((....))..))) are -30.2 kcal/mol and 66.5 °C.
In the case of GCTAAGCGAAAGCTACGC ((..(((....)))..)), the folding enthalpy in data set [1] is -13.2 kcal/mol. For the same sequence, the Tm in data set [2] is 39.2 °C.
